A value given as a limit tells only on which side of the number the result lay.

The test system of one assay is KB. The assay is described as follows: Cytotoxicity against human KB cells assessed as growth inhibition after 72 hrs by MTT assay. It is filed as functional, cell-based. For orientation: Formazan colour is commonly taken as a measure of viable cells.
The species entered for assay [1] is Homo sapiens. The assay is described as follows: Inhibition of P-gp in human KBv200 cells assessed as increase in intracellular rhodamine123 accumulation by measuring fluorescence activity ratio at 10 uM incubated for 4 hrs followed by rhodamine123 addition measured after 1 hr by flow cytometry. It is filed as cell-based. In a few lines:
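KBv200 cells were plated at 1.5 × 10^5/mL and left overnight. Compounds were added at 10 μM in DMSO, with verapamil as reference, for 4 h at 37 °C, 5% CO2. Rho123 at 10 μM was then added for 1 h. Cells were washed twice, resuspended in ice-cold PBS and analysed by flow cytometry. FAR = (F treated − F DMSO control)/(F untreated − F DMSO control).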
(In general: Flow cytometry measures light scatter and fluorescence of single cells or particles in a stream.)

A short description of assay [2]: Cytotoxicity against human KBv200 cells assessed as growth inhibition after 72 hrs by MTT assay. As to conditions: KBv200, 72 h. It is filed as functional, cell-based.
For assay [3], the species on record is Homo sapiens. The assay is described as follows: Inhibition of P-gp in human KBv200 cells assessed as potentiation of navelbine-induced cytotoxicity by measuring reduction in navelbine IC50 at 10 uM after 72 hrs by MTT assay relative to control. The assay is classed as cell-based. In a few lines: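 KBv200 cells were seeded at 2500 cells/well for 12 h. Navelbine was added at 0.003–30 μM (0.003, 0.01, 0.03, 0.1, 0.3, 1, 3, 10, 30), alone or with modulator at 1, 3 or 10 μM, or with verapamil at 10 μM. Incubation was 72 h, followed by MTT read at A570. Navelbine IC50 came from percent growth inhibition. Reversal fold = IC50 of navelbine alone / IC50 of the combination.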

In the case of `CC(=O)O[C@]12C[C@H](C)[C@H](O)[C@@H]1/C=C(\C)CC[C@H]1[C@@H](/C=C(\C)C2=O)C1(C)C` [JOLKINOL D], the values for the IC50 (in the assay on KB; in assay [2]) were 25.9 µM and 19.9 µM, respectively. In addition, the Ratio in the assay listed under Homo sapiens [1] was 0.66.

Turning to `CC(=O)N[C@@H]1[C@@H]2[C@H](CC[C@@]3(C)[C@H](O)[C@H]4[C@@H](OC(=O)/C=C/c5ccccc5)[C@@H](C)C[C@]4(O)C(=O)[C@@]13C)C2(C)C`, the IC50 (in the assay on KB; in assay [2]) was above 30 µM each time. Besides, the Ratio in the assay filed under Homo sapiens [1] was 1.51.

As for `CC(=O)/C=C/C[C@@H](C)[C@@H]1CC[C@]2(C)C3=C(CC[C@@]12C)[C@@]1(C)CC[C@H](O)C(C)(C)[C@@H]1CC3=O`, the IC50 (as a rule, the concentration needed to halve the response being measured) in the assay on KB was determined as 21.6 µM; in assay [2], 22.9 µM. Also, the Ratio in the assay filed under Homo sapiens [1] was 1.3.

Consider `C/C1=C\[C@@H]2[C@H](C[C@@H](O)/C(C)=C/[C@H]3[C@@H](OC(=O)c4ccccc4)[C@@H](C)C[C@]3(O)C1=O)C2(C)C`, for which the IC50 in the assay on KB was determined as 21.4 µM; in assay [2] it was 20.6 µM. Besides, in the assay listed under Homo sapiens [1], the Ratio is 0.43.

As to `C/C1=C/C[C@H]2[C@@H](/C=C(\C)C(=O)[C@@]3(OC(=O)c4ccccc4)C[C@H](C)[C@H](O)[C@@H]3[C@H]1O)C2(C)C`, the IC50 in the assay with KB is 27.2 µM; in assay [2], above 30 µM. Also, the Ratio in the assay filed under Homo sapiens [1] is 1.13.

As for `C/C1=C\[C@@H]2[C@H](C[C@@H](O)[C@@]3(C)O[C@@H]3[C@H]3[C@@H](OC(=O)c4ccccc4)[C@@H](C)C[C@]3(O)C1=O)C2(C)C`, the IC50 (with KB; in assay [2]) was above 30 µM throughout. In the assay filed under Homo sapiens [1], the Ratio came out at 0.44.

Take `C=C1CC[C@H]2[C@@H](/C=C(\C)C(=O)[C@@]3(OC(C)=O)C[C@H](C)[C@H](O)[C@@H]3[C@H]1O)C2(C)C`: the IC50 (with KB; in assay [2]) was above 30 µM throughout. Moreover, the Ratio in the assay listed under Homo sapiens [1] was found to be 0.7.

As for `C[C@H]1C[C@]2(OC(=O)/C=C/c3ccccc3)C(=O)[C@@]3(C)[C@@H]4[C@@H](O)C(C)(C)[C@H]4CC[C@@]3(C)[C@H](O)[C@H]2[C@H]1O`, the IC50 with KB came to 10.9 µM; in assay [2], 10.6 µM. For the same compound, the Ratio in the assay filed under Homo sapiens [1] worked out at 1.47.

Consider `C/C1=C\[C@@H]2[C@H](CC[C@@]3(C)O[C@@H]3[C@H]3[C@@H](O)[C@@H](C)C[C@]3(OC(=O)c3ccccc3)C1=O)C2(C)C` [LATILAGASCENE F], for which the IC50 (in the assay on KB; in assay [2]) was above 30 µM each time. The Ratio in the assay filed under Homo sapiens [1] worked out at 1.3.

With `CC1=C2C=C3CC[C@@H]4C(C)(C)C(=O)CC[C@@]4(C)[C@@H]3C[C@H]2OC1=O` [HELIOSCOPINOLIDE E], the values for the IC50 (with KB; in assay [2]) were 22.4 µM and above 30 µM, respectively. In the assay filed under Homo sapiens [1], the Ratio was 0.45.

On to `C[C@H]1CC2=C([C@H]1O)[C@@H](O)[C@]1(C)CC[C@H]3[C@@H]([C@@H](OC(=O)c4ccccc4)[C@]1(C)C2=O)C3(C)C`, for which the values for the IC50 (in the assay on KB; in assay [2]) were 13.5 µM and 16.1 µM, respectively. In addition, in the assay listed under Homo sapiens [1], the Ratio was found to be 1.79.

Consider `C[C@H]1C[C@]2(O)C(=O)[C@@]3(C)[C@H](OC(=O)c4ccccc4)[C@@H]4[C@H](CC[C@@]3(C)[C@H](O)[C@H]2[C@H]1O)C4(C)C`, for which the IC50 worked out at 26.6 µM with KB and 29 µM in assay [2]. Also, the Ratio in the assay filed under Homo sapiens [1] was found to be 0.97.

Turning to `CC(=O)[C@@H]1CC[C@]2(C)C3=C(CC[C@@]12C)[C@@]1(C)CC[C@H](O)C(C)(C)[C@@H]1CC3=O`, the IC50 (with KB; in assay [2]) was above 30 µM each time. Also, in the assay filed under Homo sapiens [1], the Ratio came out at 0.98.

Take `CC(=O)CC/C(=C/C1=C(C)CCC1=O)C(C)C` [LITSEACHROMOLAEVANE B]: the IC50 (with KB; in assay [2]) was above 30 µM in each case. For the same compound, the Ratio in the assay listed under Homo sapiens [1] stood at 0.4.

Turning to `C[C@@H]1C[C@]2(O)C(=O)[C@@]3(C)[C@H](OC(=O)c4ccccc4)[C@@H]4[C@H](CC[C@@]3(C)[C@H](O)[C@H]2[C@H]1O)C4(C)C`, the IC50 in the assay with KB is above 30 µM; in assay [2] it was 29.2 µM. For the same compound, the Ratio in the assay filed under Homo sapiens [1] was 0.94.

On to `C[C@H]1C[C@]2(OC(=O)c3ccccc3)C(=O)[C@@]3(C)[C@@H]4[C@@H](O)C(C)(C)[C@H]4CC[C@@]3(C)[C@H](O)[C@H]2[C@H]1O`, for which the IC50 in the assay on KB was 20.1 µM; in assay [2], above 30 µM. The Ratio in the assay filed under Homo sapiens [1] amounted to 0.63.

Take `C[C@H]1C[C@]2(OC(=O)/C=C/c3ccccc3)C(=O)/C(CO)=C/[C@@H]3[C@H](CC[C@@]4(C)O[C@H]4[C@H]2[C@H]1O)C3(C)C`: the IC50 (with KB; in assay [2]) was above 30 µM throughout. In addition, in the assay filed under Homo sapiens [1], the Ratio stood at 0.35.

In the case of `CC(=O)O[C@H]1C(=O)[C@@]2(C)[C@H]([C@H](OC(=O)c3ccccc3)[C@]3(O)C[C@H](OC(=O)[C@H](O)[C@@H](NC(=O)c4ccccc4)c4ccccc4)C(C)=C1C3(C)C)[C@]1(OC(C)=O)CO[C@@H]1C[C@@H]2O` [PACLITAXEL], the IC50 with KB is 0.0036 µM; in assay [2], 2.12 µM.

Take `CC(=O)O[C@]12C[C@H](C)[C@H](O)[C@@H]1[C@@H](O)/C(C)=C/C[C@H]1[C@@H](/C=C(\C)C2=O)C1(C)C`: the IC50 (in the assay with KB; in assay [2]) was above 30 µM each time. Moreover, the Ratio in the assay listed under Homo sapiens [1] is 1.27.

In the case of `CC1=C2C=C3CC[C@@H]4C(C)(C)[C@@H](O)CC[C@@]4(C)[C@@H]3C[C@H]2OC1=O` [HELIOSCOPINOLIDE B], the IC50 was 20.8 µM with KB and above 30 µM in assay [2]. In addition, in the assay listed under Homo sapiens [1], the Ratio is 0.49.

Turning to `CC1(C)CC[C@]2(C)CC(=O)[C@]3(C)C4=C(CC[C@@]3(C)[C@@H]2C1)[C@@]1(C)CC[C@H](O)C(C)(C)[C@@H]1CC4=O`, the IC50 in the assay on KB is 10.3 µM; in assay [2], 12 µM. Moreover, the Ratio in the assay filed under Homo sapiens [1] amounted to 0.95.

Consider `C=C1CC[C@H]2[C@@H]([C@@H]3[C@@H]1C1=C(C[C@H](C)C1=O)[C@@H](O)[C@@]3(C)O)C2(C)C`, for which the IC50 (in the assay on KB; in assay [2]) was above 30 µM throughout. The Ratio in the assay filed under Homo sapiens [1] came to 0.76.

Take `C[C@H](/C=C/C=O)[C@@H]1CC[C@]2(C)C3=C(CC[C@@]12C)[C@@]1(C)CC[C@H](O)C(C)(C)[C@@H]1CC3=O`: the IC50 (in the assay with KB; in assay [2]) was above 30 µM each time. In addition, the Ratio in the assay filed under Homo sapiens [1] is 1.25.

As to `COc1ccc(CCN(C)CCCC(C#N)(c2ccc(OC)c(OC)c2)C(C)C)cc1OC` (stereo not drawn), the fold change (FC) in the assay listed under Homo sapiens [3] was determined as 259. In the assay listed under Homo sapiens [1], the Ratio came out at 2.25.

`C/C1=C\[C@@H]2[C@H](CC[C@@]3(C)O[C@@H]3[C@H]3[C@@H](O)[C@@H](C)C[C@]3(OC(=O)/C=C/c3ccccc3)C1=O)C2(C)C` [JOLKINOL B]: the IC50 with KB stood at 19.8 µM; in assay [2], 18.2 µM. Also, in the assay listed under Homo sapiens [1], the Ratio was determined as 3.61.

These data come from ChEMBL document CHEMBL4190209, “Terpenoids from Euphorbia soongarica and Their Multidrug Resistance Reversal Activity” (J Nat Prod, 2017).
